Published values pooled from the literature.
Protocols differ between the studies behind these lines.
HIPK4: Homeodomain-interacting protein kinase 4 (HIPK4, Homo sapiens, UniProt Q8NE63)
Rps6ka1: Ribosomal protein S6 kinase alpha-1 (Rps6ka1, Rattus norvegicus, UniProt Q63531)
MAOA: Amine oxidase [flavin-containing] A (MAOA, Homo sapiens, UniProt P21397)
CDKL2: Cyclin-dependent kinase-like 2 (CDKL2, Homo sapiens, UniProt Q92772)

COc1cc(NC(C)=O)c(Cl)cc1C(=O)Nc1nccs1  inhibition (Kappa-type opioid receptor (Oprk1, Rattus norvegicus, UniProt P34975); ligand displacement, radioligand; 10 µM): 42.5%
O=C(O)c1ccc2c(c1)nc(NCCc1cccc(Cl)c1)c1ncncc12  remaining activity (HIPK4; enzyme activity, inhibitor, radiometric; 1 µM): 53%
CCCOc1ccc(OC)c(F)c1C(=O)c1ccc(C(=O)N[C@@H]2CNC[C@H]2NC(=O)c2ccc3[nH]ncc3c2)cc1  remaining activity (Rps6ka1; enzyme activity, inhibitor; 0.75 µM): 78%
O=C(Nc1ccc([N+](=O)[O-])cc1Cl)c1ccc2ccccc2c1O  inhibition (MAOA; enzyme activity, inhibitor; 1 µM, 20 min): -4%
Cc1ccc(C(=O)Nc2ccc(CN3CCN(C)CC3)c(C(F)(F)F)c2)cc1C#Cc1cnc2cccnn12  remaining activity (CDKL2; enzyme activity; 23.5 nM): 0%
Cc1cc([N+](=O)[O-])ccc1NC(=O)c1ccc(Cl)cc1  inhibition (MAOA; enzyme activity, inhibitor; 1 µM, 20 min): 13%
CC[C@H](C)[C@H](NC(=O)[C@H](CCC(N)=O)NC(=O)[C@H](CC(C)C)NC(=O)[C@H](CCSC)NC(=O)[C@H](CCCCN)NC(=O)[C@H](CO)NC(=O)[C@H](CO)NC(=O)[C@H](CCSC)NC(=O)[C@H](CC(C)C)NC(=O)[C@H](CC(N)=O)NC(=O)[C@@H](NC(=O)[C@@H](NC(=O)[C@H](CO)NC(=O)[C@H](CC(C)C)NC(=O)[C@H](CS)NC(=O)[C@H](CCCNC(=N)N)NC(=O)[C@H](CC(=O)O)NC(=O)[C@H](Cc1c[nH]c2ccccc12)NC(=O)[C@H](Cc1ccccc1)NC(=O)[C@H](C)NC(=O)[C@H](CCC(=O)O)NC(=O)[C@@H](N)CCCCN)C(C)C)[C@@H](C)CC)C(=O)N[C@@H](CC(N)=O)C(=O)N[C@@H](C)C(=O)O  inhibition (Cyclin-dependent kinase 5, with p25 (CDK5, Homo sapiens, UniProt Q00535); enzyme activity, inhibitor, radiometric; 100 µM): 41%
O=C(O)c1ccc2c(c1)nc(Nc1cccc(F)c1)c1ccncc12  remaining activity (HIPK4; enzyme activity, inhibitor, radiometric; 1 µM): 1%
O=C(Nc1ccc([N+](=O)[O-])cc1Cl)c1cc2ccccc2s1  inhibition (MAOA; enzyme activity, inhibitor; 1 µM, 20 min): 11%
Cc1ccc(NC(=O)c2ccc(C)c(C(F)(F)F)c2)cc1C#Cc1nn(C2CCC(O)CC2)c2ncnc(N)c12 (stereo not shown)  remaining signal (Rps6ka1; cell-free assay; 10 µM): 20%
COc1cc(Cl)c(C(=O)N[C@@H](CN[C@H]2CC[C@@H](N)CC2)Cc2ccc(C#N)cc2)cc1-c1ccc(CN[C@H](C)c2ccc(C)cc2)o1  remaining activity (Cyclin-dependent kinase-like 4 (CDKL4, Homo sapiens, UniProt Q5MAI5); enzyme activity, inhibitor; 1 µM): 90%
O=C(Nc1ccc([N+](=O)[O-])cc1Cl)c1cc2ccccc2cc1O  inhibition (MAOA; enzyme activity, inhibitor; 1 µM, 20 min): -2%
Oc1c(Br)cc(Oc2ccc(Br)cc2Br)cc1Br  Km (Sulfotransferase 1B1 (SULT1B1, Homo sapiens, UniProt O43704); enzyme activity, substrate): 44 µM
Nc1ncnc2occ(-c3ccc(NC(=O)Nc4cc(C(F)(F)F)ccc4F)cc3)c12  remaining signal (CDKL2; cell-free assay; 20 µM): 0.6%
O=C(Nc1ccc(OC(F)(F)F)cc1)c1ccccc1  inhibition (MAOA; enzyme activity, inhibitor; 1 µM, 20 min): 24%
Oc1cccc(Nc2nc(-c3ccc(F)cc3F)cs2)c1  inhibition (Vasoactive intestinal polypeptide receptor 1 (VIPR1, Homo sapiens, UniProt P32241); cell-free assay; 10 µM): -0.5%
